The values below come from ChEMBL document CHEMBL1153713, “Effect of chirality of small molecule organofluorine inhibitors of amyloid self-assembly on inhibitor potency” (Bioorg Med Chem Lett, 2009).

SMILES strings stand for the structures. Activity calls are given as the source filed them. The calls are words filed in the database; no cut-off is given here.

Test [1] in a line: Inhibition of amyloid beta (1 to 40) after 140 hrs by thioflavin-T assay. The method in brief:
(§1)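 Synthetic Aβ1-40 dissolved in 100 mM NaOH (40 mg/ml), diluted to 100 μM final in 10 mM HEPES, 100 mM NaCl, 0.02% NaN3, pH 7.4; inhibitor added from DMSO at inhibitor/Aβ = 10. Incubated at 37°C, 77 rpm shaking, up to 140 h. Aliquots into 5 μM ThT in glycine-NaOH pH 8.5; ex 430/em 484 nm, 0 h background subtracted, normalized to inhibitor-free control.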

Test [2] can be described thus: Inhibition of amyloid beta (1 to 40) after 94 hrs by thioflavin-T assay relative to control. The method in brief: as §1
Test [3] can be described thus: Inhibition of amyloid beta (1 to 40) fibrillation by atomic force microscopy relative to control. The conditions noted are these: concentration not given here. Put shortly:
(§2)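 Aβ1-40 (100 μM in HEPES/NaCl/NaN3, pH 7.4) incubated with inhibitor (DMSO stock, 10:1 inhibitor:peptide) at 37°C with gentle shaking. Aliquots diluted in the same HEPES buffer, 2-5 μL spotted on freshly cleaved mica. Imaged by non-contact AFM over 10 μm2 scans and compared with inhibitor-free control.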

The nature of test [4]: Inhibition of amyloid beta (1 to 40) fibrillation by atomic force microscopy. Put shortly: as §2

The inhibition is the drop in the measured response relative to a control, in per cent. A lower inhibition goes with a weak effect. Consider `CCOC(=O)[C@](O)(c1c[nH]c2ccc(Br)cc12)C(F)(F)F`, for which the result in test [1], in test [2] and in test [4] was Active. The inhibition in test [3] stood at 60%.

In the case of `CCOC(=O)[C@@](O)(c1c[nH]c2ccc(I)cc12)C(F)(F)F`, the result in test [1], in test [2] and in test [4] was Active.

Take `CCOC(=O)[C@](O)(c1c[nH]c2ccc(I)cc12)C(F)(F)F`: the result in test [1], in test [2] and in test [4] was Active.

`CCOC(=O)[C@@](O)(c1c[nH]c2ccc(Cl)cc12)C(F)(F)F`: the outcome in test [1], in test [2] and in test [4] was Active. Also, the inhibition in test [3] was determined as 60%.

As for `CCOC(=O)[C@@](O)(c1c[nH]c2ccc(Br)cc12)C(F)(F)F`, the outcome in test [1], in test [2] and in test [4] was Active.

Consider `CCOC(=O)[C@](O)(c1c[nH]c2ccc(Cl)cc12)C(F)(F)F`, for which the result in test [1], in test [2] and in test [4] was Active. In test [3], this compound displayed an inhibition of 60%.
